Laboratory results: ChEMBL document CHEMBL1127826, “Inhibitors of acyl-CoA:cholesterol acyltransferase (ACAT). 7. Development of a series of substituted N-phenyl-N'-[(1-phenylcyclopentyl)methyl]ureas with enhanced hypocholesterolemic activity” (J Med Chem, 1994)

Key:
Rattus norvegicus [1] = assay: Compound was evaluated in experiment 1 for Total cholesterol at 1.0 (mg/kg) dose; format: functional; parameters: unit not given beside the values
In short: (§1)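 Chronic model in male Sprague-Dawley rats (200-225 g). Rats were fed chow with peanut oil 5.5%, cholesterol 1.5% and cholic acid ad libitum for 2 weeks. Test article was given by gavage once daily (morning) in the second week, as a CMC/Tween aqueous suspension. Blood was taken by cardiac puncture under ether 24 h after the last dose. Plasma total, HDL and nonHDL cholesterol were measured with an Abbott VP analyzer using dextran sulfate precipitation, reported as mg/dL and % change from control. Controls were cholesterol-fed rats and rats switched to chow in week 2.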

Rattus norvegicus [2] = assay: Compound was evaluated in experiment 1 for Change in High density lipoproteins at 10 (mg/kg) dose; format: functional; in short: as §1
Rattus norvegicus [3] = assay: Compound was evaluated in experiment 1 for Change in High density lipoproteins at 1.0 (mg/kg) dose; format: functional; in short: as §1
Rattus norvegicus [4] = assay: Compound was evaluated in experiment 1 for High density lipoproteins at 1.0 (mg/kg) dose; format: functional; in short: as §1
Rattus norvegicus [5] = assay: Compound was evaluated in experiment 1 for change in non High density lipoprotein at the doses at 3.0 (mg/kg) dose; format: functional; in short: as §1
Rattus norvegicus [6] = assay: Compound was evaluated in experiment 1 for Total cholesterol at 0.3 (mg/kg) dose; format: functional; parameters: unit not given beside the values; in short: as §1
Rattus norvegicus [7] = assay: Compound was evaluated in experiment 1 for Change in High density lipoproteins at 3.0 (mg/kg) dose; format: functional; in short: as §1
Rattus norvegicus [8] = assay: Compound was evaluated in experiment 1 for Change in total cholesterol at 3.0 (mg/kg) dose; format: functional; in short: as §1
Rattus norvegicus [9] = assay: Compound was evaluated in experiment 2 for High density lipoproteins at 30 (mg/kg) dose; format: functional; in short: as §1
[10] = Solubility at, 0.1 N HCl; format: physicochemical; details: read-out: S
Rattus norvegicus [11] = species: Rattus norvegicus; assay: Percent change in total cholesterol in peanut oil (5.5%)-, cholic acid (0.3%)-, Cholesterol (1.5%)-fed rats after a single dose.; format: functional
In short: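 Male Sprague-Dawley rats (200-225 g), n=5-7/group, given a single oral dose at 4 p.m. as a suspension in 1.5% CMC/0.2% Tween-20 in water (50 mg/kg); controls received vehicle alone. The rats then had free access to chow with peanut oil, cholesterol and cholic acid. At 8 a.m. next day they were bled by cardiac puncture under ether, and serum total cholesterol was measured as % change versus controls (unpaired two-tailed t-test).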

Rattus norvegicus [12] = assay: Compound was evaluated in experiment 2 for Change in total cholesterol at 30 (mg/kg) dose; format: functional; in short: as §1
Rattus norvegicus [13] = assay: Compound was evaluated in experiment 1 for non High density lipoproteins at 0.3 (mg/kg) dose; format: functional; in short: as §1
Rattus norvegicus [14] = assay: Compound was evaluated in experiment 2 for Total cholesterol at 30 (mg/kg) dose; format: functional; in short: as §1
Rattus norvegicus [15] = assay: Compound was evaluated in experiment 1 for change in non High density lipoprotein at the doses at 1.0 (mg/kg) dose; format: functional; in short: as §1
Rattus norvegicus [16] = assay: Compound was evaluated in experiment 1 for change in non High density lipoprotein at the doses at 0.3 (mg/kg) dose; format: functional; in short: as §1
Rattus norvegicus [17] = assay: Compound was evaluated in experiment 1 for Change in total cholesterol at 10 (mg/kg) dose; format: functional; in short: as §1
Rattus norvegicus [18] = assay: Compound was evaluated in experiment 1 for High density lipoproteins at 3.0 (mg/kg) dose; format: functional; in short: as §1
Rattus norvegicus [19] = assay: Compound was evaluated in experiment 1 for change in non High density lipoprotein at the doses at 10 (mg/kg) dose; format: functional; in short: as §1
Rattus norvegicus [20] = assay: Compound was evaluated in experiment 1 for Change in total cholesterol at 0.3 (mg/kg) dose; format: functional; in short: as §1
Rattus norvegicus [21] = assay: Compound was evaluated in experiment 1 for non High density lipoproteins at 1.0 (mg/kg) dose; format: functional; in short: as §1
Rattus norvegicus [22] = assay: Compound was evaluated in experiment 1 for High density lipoproteins at 0.3 (mg/kg) dose; format: functional; in short: as §1
Rattus norvegicus [23] = assay: Compound was evaluated in experiment 1 for non High density lipoproteins at 3.0(mg/kg) dose; format: functional; in short: as §1
Rattus norvegicus [24] = assay: Compound was evaluated in experiment 1 for non High density lipoproteins at 10 (mg/kg) dose; format: functional; in short: as §1
Rattus norvegicus [25] = assay: Compound was evaluated in experiment 1 for Change in total cholesterol at 1.0 (mg/kg) dose; format: functional; in short: as §1
[26] = Solubility at, pH 7.4; format: physicochemical; details: buffer, read-out: S
[27] = Solubility at, pH 4.0; format: physicochemical; details: buffer, read-out: S
Rattus norvegicus [28] = assay: Compound was evaluated in experiment 2 for change in non High density lipoprotein at the doses at 30 (mg/kg) dose; format: functional
In short: (§2)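 Male Sprague-Dawley rats (200-225 g) were fed chow with peanut oil (5.5%), cholesterol (1.5%) and cholic acid (0.5%) ad libitum for 2 weeks. During week 2 they were gavaged daily each morning with compound in aqueous CMC/Tween suspension. Controls were fed the cholesterol diet for 2 weeks, or switched to chow for week 2. Rats were bled by cardiac puncture under ether 24 h post-dose. Plasma HDL-C was measured after dextran sulfate precipitation, along with nonHDL-C. Values are given in mg/dL and as % change from control.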

Rattus norvegicus [29] = assay: Compound was evaluated in experiment 1 for Total cholesterol at 10 (mg/kg) dose; format: functional; parameters: unit not given beside the values; in short: as §1
Rattus norvegicus [30] = assay: Compound was evaluated in experiment 1 for Total cholesterol at 3.0 (mg/kg) dose; format: functional; parameters: unit not given beside the values; in short: as §1
Rattus norvegicus [31] = assay: Compound was evaluated in experiment 1 for Change in High density lipoproteins at 0.3 (mg/kg) dose; format: functional; in short: as §1
Rattus norvegicus [32] = assay: Compound was evaluated in experiment 2 for Change in High density lipoproteins at 30 (mg/kg) dose; format: functional; in short: as §1
Rattus norvegicus [33] = assay: Compound was evaluated in experiment 1 for High density lipoproteins at 10 (mg/kg) dose; format: functional; in short: as §1
Rattus norvegicus [34] = assay: Compound was evaluated in experiment 2 for non High density lipoproteins at 30 (mg/kg) dose; format: functional; in short: as §2
[35] = biological target: T1, Acyl-CoA:cholesterol acyltransferase (Oryctolagus cuniculus, UniProt Q95214); assay: Tested for in vitro inhibition against Acyl coenzyme A:cholesterol acyltransferase of intestinal microsomes in cholesterol-fed rabbits; parameters: species or system Microsome
T1 sequence (Q95214 whole entry): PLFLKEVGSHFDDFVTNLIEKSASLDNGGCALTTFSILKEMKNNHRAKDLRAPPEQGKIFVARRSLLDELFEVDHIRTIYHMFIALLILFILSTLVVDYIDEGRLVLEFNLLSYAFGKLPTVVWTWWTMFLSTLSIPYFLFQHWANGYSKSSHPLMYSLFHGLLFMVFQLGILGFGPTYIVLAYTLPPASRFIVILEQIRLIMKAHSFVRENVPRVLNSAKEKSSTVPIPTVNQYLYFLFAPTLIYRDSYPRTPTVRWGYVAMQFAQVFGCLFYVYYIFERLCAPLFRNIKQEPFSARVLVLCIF
In short: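 Microsomes were prepared from intestine of cholesterol-fed rabbits. ACAT activity was measured using [1-14C]oleoyl-CoA as substrate. Each determination was run in triplicate.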

[36] = Compound was evaluated for the distribution coefficient at pH 7.4; format: physicochemical; details: octanol/water, read-out: logD
Rattus norvegicus [37] = assay: Compound was evaluated for the percentage change in total cholesterol in peanut oil (5.5%)-cholic acid (0.3%)-cholesterol (1.5%)-fed rats at 30 mg/kg; format: functional
[38] = Compound was evaluated for the distribution coefficient at pH 1.0; format: physicochemical; details: octanol/water
[39] = Solubility at pH 4.0; format: physicochemical; details: buffer
[40] = Solubility at pH 7.4; format: physicochemical; details: buffer
[41] = Solubility at 0.1 N HCl; format: physicochemical; details: read-out: S
[42] = Compound was evaluated for the distribution coefficient at pH 4.0; format: physicochemical; details: octanol/water

Row | SMILES | TC (Rattus norvegicus [1]) | Change HDL -C (Rattus norvegicus [2]) | Change HDL -C (Rattus norvegicus [3]) | HDL-C (Rattus norvegicus [4]) | Change non HDL-C (Rattus norvegicus [5]) | TC (Rattus norvegicus [6]) | Change HDL -C (Rattus norvegicus [7]) | Change TC (Rattus norvegicus [8]) | Delta TC (Rattus norvegicus [11]) | Non-HDL-C (Rattus norvegicus [13]) | Change non HDL-C (Rattus norvegicus [15]) | Change non HDL-C (Rattus norvegicus [16]) | Change TC (Rattus norvegicus [17]) | HDL-C (Rattus norvegicus [18]) | Change non HDL-C (Rattus norvegicus [19]) | Change TC (Rattus norvegicus [20]) | Non-HDL-C (Rattus norvegicus [21]) | HDL-C (Rattus norvegicus [22]) | Non-HDL-C (Rattus norvegicus [23]) | Non-HDL-C (Rattus norvegicus [24]) | other results
1 | CC(C)c1cccc(C(C)C)c1NC(=O)NCC1(c2ccc(N(C)C)cc2)CCCC1.Cl [NEVANIMIBE HYDROCHLORIDE] | 222 | 167% | 32% | 15 | -23% | 252 | 38% | -20% | -77% | 235 | -32% | -22% | -64% | 16 | -72% | -20% | 206 | 17 | 235 | 84 | HDL-C (Rattus norvegicus [9]): 36; solubility [10]: 6400 µg/mL; Change TC (Rattus norvegicus [12]): -69%; TC (Rattus norvegicus [14]): 91; Change TC (Rattus norvegicus [25]): -29%; solubility [26]: < 50 µg/mL; solubility [27]: 1330 µg/mL; Change non HDL-C (Rattus norvegicus [28]): -80%; TC (Rattus norvegicus [29]): 115; TC (Rattus norvegicus [30]): 251; Change HDL -C (Rattus norvegicus [31]): 44%; Change HDL -C (Rattus norvegicus [32]): 177%; HDL-C (Rattus norvegicus [33]): 31; Non-HDL-C (Rattus norvegicus [34]): 56
2 | CC(C)c1cccc(C(C)C)c1NC(=O)NCC1(c2cccc(CN3CCN(C)CC3)c2)CCCC1 | 209 | 60% | 27% | 15 | -25% | 325 | 8% | -24% | -21% | 313 | -36% | 3% | -51% | 12 | -55% | 3% | 195 | 12 | 227 | 135 | IC50 [35]: 16 nM; Change TC (Rattus norvegicus [25]): -33%; TC (Rattus norvegicus [29]): 154; TC (Rattus norvegicus [30]): 239; Change HDL -C (Rattus norvegicus [31]): 2%; logD [36]: 5.28; Delta TC (Rattus norvegicus [37]): -66%; HDL-C (Rattus norvegicus [33]): 19
3 | CC(C)c1cccc(C(C)C)c1NC(=O)NCC1(c2ccc(N(C)C)cc2)CCCC1 [NEVANIMIBE] | – | – | – | – | – | – | – | – | -65% | – | – | – | – | – | – | – | – | – | – | – | logD [38]: 2.18; solubility [39]: < 10 µg/mL; solubility [40]: < 10 µg/mL; logD [36]: 5.59; solubility [41]: < 10 µg/mL; logD [42]: 2.89
